Only some compounds are listed: those with a hit (about 3.2% of all), similar ones and a draw of the others.
DAX1 inh-1: DAX1 (NR0B1) inhibitors, primary screen, cell-based, HEK293, Gal4-DAX1, luciferase luminescence. Nuclear receptor subfamily 0 group B member 1 (Homo sapiens), P51843. HEK293 Gal4-DAX1 luciferase reporter. inhibition, % at 6.75 µM. 340,000 tested, 0.99% active;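 active = inhibition above the mean over all tested compounds plus 3 SD, cut at about 4.2% in these data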;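 also: inhibition shows as a rise in luminescence from relieved DAX1 repression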
NR2E3 ag-1: NR2E3 agonists in two-hybrid cells, primary screen, cell-based, luminescence, CHO-S, Gal4-NCOR/VP16-NR2E3; inhibition of corepressor binding, % at 3.98 µM; 360,000 tested, 0.35% active; Photoreceptor-specific nuclear receptor (Homo sapiens), Q9Y5X4; luciferase;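 active = inhibition above the mean of all tested compounds plus 3 SD, cut at about 70% in these data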;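 also: higher means lower luciferase signal from less NR2E3 corepressor binding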
DAX1 inh-2: DAX1 (NR0B1) inhibitors on StAR promoter, primary screen, cell-based, luminescence, SF-1 (NR5A1), full-length DAX-1. 370,000 tested, 1.1% active. AID 652010, 2013. HEK293T StAR-luciferase reporter, SF-1/DAX-1 repression relief. inhibition, % at 6.8 µM;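 active = inhibition above the mean over all tested compounds plus 3 SD, cut at about 3.6% in these data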;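 also: higher inhibition means more luminescence from relief of DAX-1 repression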
NR2E3 ag-2: inhibitors of NR2E3-RetCOR corepressor binding, primary screen, NR2E3 agonist project, biochemical, TR-FRET, GST-NR2E3, biotin-RetCOR; inhibition of corepressor binding, % at 4.78 µM; 320,000 tested, 0.12% active; AID 2300, 2010; 1536-well;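 active = percent inhibition above the cutoff of mean plus 3 SD of all tested compounds, set per screening campaign, cut at about 20% in these data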
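Material – GST-tagged NR2E3 plus biotinylated RetCOR corepressor · Quantity – NR2E3 fusion 1.35 nM · Times – 5 h incubation at 4 °C · Medium – pH 7.5 Tris-based buffer · Technique – TR-FRET, Eu(K)-anti-GST donor, streptavidin-D2 acceptor, ex 340, em 617/671 nm · Benchmarks – high control biotin, low control 0.6% DMSO · Format – 1536-well plates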
SMARCA2 activ: SMARCA2 (BRM) function activators, primary screen, cell-based, luminescence, high throughput | MG213 cells, MMTV-luciferase reporter, dexamethasone, overnight | activation, % at 9.1 µM | 370,000 tested, 1% active; in the data active = activation above about 7.8%
GASC-1 inh: inhibitors of GASC-1 histone demethylase, primary screen, biochemical, fluorescence, DELFIA europium | Lysine-specific demethylase 4C (Homo sapiens), Q9H3R0 | GST-JMJD2C(1-420) H3K9me3 demethylation | inhibition, % at 2.35 µM | 330,000 tested, 0.069% active | AID 2099, 2009;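 active = more than half of a compound's replicate wells show inhibition beyond 50%, single wells judged on their own value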;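 also: signal counts dimethyl H3K9 product captured on neutravidin plate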
DAX1 inh confirm: DAX1 (NR0B1) inhibitors relieving SF-1 repression, confirmation, cell-based, luminescence, HEK293T, full-length DAX-1, SF-1 activated StAR promoter. 2,400 tested, 87% active. shares compounds with DAX1 inh-2. HEK293T StAR-promoter luciferase reporter, SF-1/DAX-1 repression. AID 652134, 2013. inhibition, % at 6.8 µM;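 active = inhibition above the average of every tested compound plus 3 SD, cut at about 3.8% in these data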
Target sequence (P51843 whole entry, looked up): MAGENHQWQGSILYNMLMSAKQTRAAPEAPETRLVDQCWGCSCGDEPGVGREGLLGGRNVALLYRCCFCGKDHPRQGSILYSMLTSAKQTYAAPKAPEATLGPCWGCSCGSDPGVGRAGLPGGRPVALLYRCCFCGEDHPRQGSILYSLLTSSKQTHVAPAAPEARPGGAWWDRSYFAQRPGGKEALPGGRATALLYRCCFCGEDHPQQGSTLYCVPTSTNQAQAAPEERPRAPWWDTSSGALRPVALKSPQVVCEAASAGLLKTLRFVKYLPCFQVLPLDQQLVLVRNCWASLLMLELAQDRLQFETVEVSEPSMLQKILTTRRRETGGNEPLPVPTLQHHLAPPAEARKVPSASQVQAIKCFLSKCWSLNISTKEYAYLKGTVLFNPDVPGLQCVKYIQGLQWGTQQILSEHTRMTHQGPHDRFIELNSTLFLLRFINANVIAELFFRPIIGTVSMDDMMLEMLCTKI
SF1 mutant ctr: StAR reporter signal changes without DAX1, counter-screen for DAX1 inhibitor project, cell-based, luminescence, AF-2 mutant SF-1, transactivation | 2,400 tested, 78% active | HEK293 StAR-luciferase, SF-1 AF2 mutant | shares compounds with DAX1 inh-2 | inhibition, % at 6.8 µM | AID 652136, 2013;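 active = inhibition above the mean of all tested compounds plus 3 SD, cut at about 3% in these data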
Numbers stand for hits; – = inactive; · = not tested or not shown.

SMILES	DAX1 inh-1	NR2E3 ag-1	DAX1 inh-2	NR2E3 ag-2	SMARCA2 activ	GASC-1 inh	DAX1 inh confirm	SF1 mutant ctr
COc1ccc(-c2cn3ccccc3n2)cc1	–	–	4.7	–	–	–	13	3.6
COc1cc(SC)ccc1C(=O)Nc1ccc2c(c1)OCCO2	–	–	4.7	–	–	–	9.2	3.6
O=C(c1cccnc1Cl)N1CCC(Oc2cccnc2)CC1	·	·	–	·	–	·	·	·
CC(CCN1CCC(C(O)(c2ccccc2)c2ccccc2)CC1)Oc1ccc(C#N)cc1F (stereo not drawn)	·	·	–	·	–	·	·	·
CC1CCN(c2ccc(C(=O)O)cc2NS(=O)(=O)c2cccc3cccnc23)CC1	·	·	–	·	–	·	·	·
CC[C@H](CCCc1ccc(F)cc1)CN(Cc1ccc(OC)cc1)S(=O)(=O)c1ccc(C)cc1	·	·	–	·	–	·	·	·
CC(=O)c1c(C)[nH]c(C(=O)Nc2ccccn2)c1C	–	–	7.5	–	–	–	9.1	6.3
COC(=O)[C@H](C(C)C)N(CCCc1cn(Cc2ccc(C)cc2)nn1)S(=O)(=O)c1ccccc1Br	·	·	–	·	–	·	·	·
CC(C)CCNC(=O)c1ccc(-c2ccccc2)cc1	·	·	·	–	·	–	·	·
C/C(=N/NC(=O)c1ccccn1)c1ccco1	–	–	5.5	–	–	–	8.1	4.0
Cn1c(C(=O)NCc2ccc3c(c2)OCO3)cc2sccc21	–	–	–	–	–	–	·	·
Cc1ccc(NC(=O)c2oc3ccccc3c2C)nc1	–	–	8.2	–	–	–	8.4	5.5
Cc1ccnc(NC(=O)c2ccc(C(=O)c3ccccc3)cc2)c1	–	–	9.1	–	–	–	11	3.2
O=C(Nc1ccc(F)cc1)/C(Cl)=C/c1ccccc1	9.9	–	4.6	–	–	–	13	10
Cc1cccc2nc(COc3ccc4ccccc4c3Br)cn12	6.5	–	4.8	–	–	–	11.9	7.3
COC(=O)c1ccc(-n2nnnc2SCC(=O)Nc2cc(OC)ccc2OC)cc1	–	–	–	–	–	–	·	·
CCc1ccc(NC(=O)Nc2ccsc2C(=O)OC)cc1	–	–	16	–	–	–	16	9.9
Cc1ccc(C(=O)Nc2ccc3c(c2)OCO3)cc1	–	–	5.6	–	–	–	11	6.0
CCc1ccccc1N(CC(=O)NC1CCCCC1)C(=O)CCCC(=O)Nc1ccccn1	–	–	–	–	–	–	·	·
O=C(Nc1ccc(-c2nc3ccccc3[nH]2)cc1)C1CCCO1 (stereo not drawn)	–	–	7.7	–	–	–	15	8.9
O=C(c1ccccc1)c1c[nH]cc1-c1ccccc1	–	–	–	–	–	–	·	·
CC1CCN(C(=O)C2CCCN(C(=O)c3ccc4c(c3)NC(=O)CS4)C2)CC1 (stereo not drawn)	·	·	–	·	–	·	·	·
CCCCNC(=O)C[C@@H]1C(=O)N2CCCC3=C2[C@@]1(C(=O)OC)CCCC3	·	·	–	·	–	·	·	·
CCNC(=O)N(C)[C@H]1C[C@H]2c3[nH]c4c(-c5cccc(C)c5)cccc4c3CCN2C(=O)[C@H]1[C@H](C)O	·	·	–	·	–	·	·	·
CCCCCCCCCC(=O)N[C@@H]1c2cc(OC)c(OC)cc2C[C@H]1O	–	–	–	·	–	·	·	·

Screening data deposited in PubChem BioAssay by several laboratories.
